Our source for the IC50 and inhibition values is ChEMBL document CHEMBL4814002, “Synthesis, biological evaluation, and docking studies of novel pyrrolo[2,3-b]pyridine derivatives as both ectonucleotide pyrophosphatase/phosphodiesterase inhibitors and antiproliferative agents” (Eur J Med Chem, 2021).

Molecules are shown by their SMILES. Activity calls are given as the source filed them. The calls are words filed in the database; no cut-off is given here. Some results are limits rather than exact numbers.

For assay [1], the target named is T1, Ectonucleotide pyrophosphatase/phosphodiesterase family member 1 (Homo sapiens, UniProt P22413).
T1 sequence (P22413 whole entry): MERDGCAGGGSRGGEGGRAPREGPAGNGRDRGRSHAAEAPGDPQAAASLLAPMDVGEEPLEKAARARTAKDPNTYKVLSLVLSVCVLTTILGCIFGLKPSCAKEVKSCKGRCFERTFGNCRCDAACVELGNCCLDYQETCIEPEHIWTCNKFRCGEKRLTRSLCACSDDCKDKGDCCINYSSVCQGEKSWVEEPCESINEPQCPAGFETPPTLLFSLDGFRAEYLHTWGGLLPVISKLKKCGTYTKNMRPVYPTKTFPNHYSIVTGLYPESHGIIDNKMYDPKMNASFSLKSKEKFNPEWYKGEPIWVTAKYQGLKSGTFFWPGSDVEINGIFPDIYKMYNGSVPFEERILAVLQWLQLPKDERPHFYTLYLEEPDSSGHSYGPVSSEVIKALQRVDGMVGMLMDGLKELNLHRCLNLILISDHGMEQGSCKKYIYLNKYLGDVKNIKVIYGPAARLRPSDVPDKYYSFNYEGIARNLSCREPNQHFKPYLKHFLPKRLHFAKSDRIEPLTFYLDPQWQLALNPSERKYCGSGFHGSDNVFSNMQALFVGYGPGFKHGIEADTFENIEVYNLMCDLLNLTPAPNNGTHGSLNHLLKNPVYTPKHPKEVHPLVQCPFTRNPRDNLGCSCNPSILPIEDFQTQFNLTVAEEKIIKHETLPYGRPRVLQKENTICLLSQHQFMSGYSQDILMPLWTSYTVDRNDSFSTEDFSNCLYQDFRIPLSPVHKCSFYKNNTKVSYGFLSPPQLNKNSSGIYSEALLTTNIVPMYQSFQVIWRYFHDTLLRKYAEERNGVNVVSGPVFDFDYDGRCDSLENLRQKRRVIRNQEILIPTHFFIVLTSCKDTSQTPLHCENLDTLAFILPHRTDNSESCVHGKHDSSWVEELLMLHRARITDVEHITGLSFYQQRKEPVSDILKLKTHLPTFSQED
Nature of the assay: Inhibition of human NPP1 transfected in COS7 cells using pNP-TMP as substrate incubated for 35 mins. In kind it is cell-based.

Assay [2] deals with T2, Ectonucleotide pyrophosphatase/phosphodiesterase family member 3 (Homo sapiens, UniProt O14638).
T2 sequence (O14638 whole entry): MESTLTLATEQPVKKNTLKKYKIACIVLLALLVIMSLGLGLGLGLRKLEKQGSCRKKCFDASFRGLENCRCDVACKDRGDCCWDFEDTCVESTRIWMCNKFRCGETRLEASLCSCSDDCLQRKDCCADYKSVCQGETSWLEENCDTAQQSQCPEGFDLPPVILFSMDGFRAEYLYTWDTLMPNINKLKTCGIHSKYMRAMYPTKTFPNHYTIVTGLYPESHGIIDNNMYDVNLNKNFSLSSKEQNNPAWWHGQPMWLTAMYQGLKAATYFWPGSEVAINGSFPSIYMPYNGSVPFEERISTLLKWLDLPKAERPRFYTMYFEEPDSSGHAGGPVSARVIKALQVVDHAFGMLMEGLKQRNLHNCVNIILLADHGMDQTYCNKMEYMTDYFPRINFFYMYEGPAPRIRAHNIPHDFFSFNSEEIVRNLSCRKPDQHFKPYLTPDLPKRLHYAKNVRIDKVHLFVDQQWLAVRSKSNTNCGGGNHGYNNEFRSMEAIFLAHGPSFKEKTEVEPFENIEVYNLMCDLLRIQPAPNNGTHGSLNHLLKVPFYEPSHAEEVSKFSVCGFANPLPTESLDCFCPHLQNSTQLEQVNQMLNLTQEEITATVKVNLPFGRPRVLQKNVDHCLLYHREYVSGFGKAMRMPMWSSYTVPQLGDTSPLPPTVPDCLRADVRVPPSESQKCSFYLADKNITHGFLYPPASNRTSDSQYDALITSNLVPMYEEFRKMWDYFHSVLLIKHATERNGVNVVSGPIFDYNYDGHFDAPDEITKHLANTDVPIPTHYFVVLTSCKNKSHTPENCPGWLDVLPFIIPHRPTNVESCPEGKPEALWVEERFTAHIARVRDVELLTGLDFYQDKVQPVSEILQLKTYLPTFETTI
Nature of the assay: Inhibition of human NPP3 transfected in COS7 cells using pNP-TMP as substrate incubated for 35 mins. Format: cell-based.

Assay [3] deals with MCF7. Put plainly: Antiproliferative activity against human MCF7 cells assessed as reduction in cell growth at 10 uM incubated for 24 hrs by MTT assay relative to control. In kind it is functional. The gist of the method:
(§1)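 MTT assay. Cells seeded at 4 × 10^4 per well and incubated overnight. Treated 24 h; DMSO served as negative control and doxorubicin as positive control. MTT dye 0.5 mg/mL added for 2 h at 37 °C, formazan dissolved in DMSO, absorbance read at 570 nm. Single-concentration screen at 10; dose-dependent dilutions gave IC50. WI-38 fibroblasts grown in DMEM with 10% FBS and 1% penicillin/streptomycin. Triplicate means ± S.E.M.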
In general terms: Tetrazolium dyes change colour on reduction, which living cells bring about.

Assay [4] has as its system HT-29. Put plainly: Antiproliferative activity against human HT-29 cells assessed as reduction in cell growth at 10 uM incubated for 24 hrs by MTT assay relative to control. Format: functional. The gist of the method: as §1
The test system of assay [5] is MCF7. Nature of the assay: Antiproliferative activity against human MCF7 cells assessed as reduction in cell growth at 100 uM incubated for 24 hrs by MTT assay relative to control. Format: functional.
Assay [6] deals with T2, Ectonucleotide pyrophosphatase/phosphodiesterase family member 3. Nature of the assay: Inhibition of NPP3 (unknown origin) transfected in COS7 cells using pNP-TMP as substrate incubated for 35 mins by spectrophotometric method. In kind it is cell-based. The gist of the method:
(§2)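 Human NPP1 or NPP3 expressed in COS-7 cells by plasmid/Lipofectamine transfection, harvested 48-72 h later. Membrane fractions prepared by sonication and 300 g centrifugation, stored with 7.5% glycerol; protein measured by Bradford. Assay buffer: 50 mM Tris-HCl, 5 mM MgCl2, 0.1 mM ZnCl2, pH 9.5. Triplicates ± S.E.M.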

Assay [7] addresses T3, Ectonucleotide pyrophosphatase/phosphodiesterase family member 1 (Homo sapiens) (UniProt P22413).
T3 sequence (whole entry): T1 sequence (P22413 whole entry)
Nature of the assay: Inhibition of human NPP1 transfected in COS7 cells at 100 uM using pNP-TMP as substrate incubated for 35 mins relative to control. Format: cell-based. Summed up:
as §2

Assay [8] has as its target T3, Ectonucleotide pyrophosphatase/phosphodiesterase family member 1 (Homo sapiens). Nature of the assay: Non-competitive inhibition of human NPP1 transfected in COS7 cells at 0.5 to 1.5 uM using pNP-TMP as substrate incubated for 35 mins by Lineweaver-Burk plot analysis. Format: cell-based. As to conditions: dose 0.5-1.5 µM. The gist of the method:
(§3)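 Kinetics with pNP-TMP at 0.0, 1.25, 2.50, 5.0, 7.5 and 10.0 mM in Tris-HCl 50 mM, MgCl2 5 mM, ZnCl2 0.1 mM, pH 9.5. Incubated at 37 °C and read over 35 min at 5-min intervals. Enzyme from transfected COS-7 membrane fractions.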

Assay [9] has as its system MCF7. Nature of the assay: Antiproliferative activity against human MCF7 cells assessed as reduction in cell growth incubated for 24 hrs by MTT assay. The following applies: MCF7, 24 h. Format: functional, cell-based. Summed up:
as §1

Another assay relates to WI-38. Put plainly: Cytotoxicity against human WI-38 cells assessed as reduction in cell growth incubated for 24 hrs by MTT assay. In kind it is cell-based. As to conditions: WI-38, 24 h. The gist of the method:
as §1

In assay [10] the target is T4, Ectonucleotide pyrophosphatase/phosphodiesterase family member 3 (Homo sapiens) (UniProt O14638).
T4 sequence (whole entry): T2 sequence (O14638 whole entry)
Put plainly: Inhibition of human NPP3 transfected in COS7 cells at 100 uM using pNP-TMP as substrate incubated for 35 mins relative to control. In kind it is cell-based. Summed up: as §2

The target in assay [11] is T4, Ectonucleotide pyrophosphatase/phosphodiesterase family member 3 (Homo sapiens). Put plainly: Competitive inhibition of human NPP3 transfected in COS7 cells at 0.1 to 1 uM using pNP-TMP as substrate incubated for 35 mins by Lineweaver-Burk plot analysis. As to conditions: dose 0.1-1 µM. In kind it is cell-based. The gist of the method:
as §3

For assay [12], the target named is T1, Ectonucleotide pyrophosphatase/phosphodiesterase family member 1. Nature of the assay: Inhibition of NPP1 (unknown origin) transfected in COS7 cells using pNP-TMP as substrate incubated for 35 mins by spectrophotometric method. In kind it is cell-based. Summed up: as §2
Assay [13] relates to HT-29. Nature of the assay: Antiproliferative activity against human HT-29 cells assessed as reduction in cell growth incubated for 24 hrs by MTT assay. Format: functional, cell-based. The following applies: HT-29, 24 h. The gist of the method: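 HT-29 colon cancer cells seeded per well and incubated overnight, then exposed for 24 h to serial dilutions of compound (10 mM DMSO stock diluted in medium), with doxorubicin and DMSO controls. MTT (0.5 mg/mL) added for 2 h at 37 °C, formazan dissolved in DMSO, absorbance read at 570 nm. IC50 from triplicate assays, mean ± S.E.M.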

As a reminder, the IC50 is the concentration that gives 50% inhibition. By inhibition is commonly meant the relative decrease from the control value, in per cent. Consider `O=C(NS(=O)(=O)c1ccc2ccccc2c1)n1ccc2cc(Br)cnc21`, for which the IC50 in [1] was 178 µM; in [2], 25.3 µM. The figures for the inhibition at 10 µM in the assay with MCF7 [3] and in the assay with HT-29 [4] were 28.8% and 60.1%, respectively.
As to `Oc1ccc(-c2nn(-c3cccc(NC(=S)Nc4ccccc4)c3)cc2-c2ccncc2)cc1Cl`, in the assay on MCF7 [5], the inhibition at 100 µM amounted to 35.6%. This compound also yielded an IC50 in assay [6] of 0.21 µM.
In assay [7], `Cc1ccc(S(=O)(=O)NC(=O)n2ccc3cccnc32)cc1` displayed an inhibition of 47.9%. Moreover, the midpoint of inhibition in [2], the IC50, lay at 3.72 µM. In addition, the inhibition at 10 µM in the assay with MCF7 [3] stood at 20.3%; in the assay with HT-29 [4] it was 33.4%.
Regarding `O=C(NS(=O)(=O)c1cccc([N+](=O)[O-])c1)n1ccc2cccnc21`, the inhibition entry in assay [8] is “Active”. Besides, the concentration for half-maximal inhibition (IC50) in assay [1] is 0.8 µM; in the assay with MCF7 [9], 4.7 µM; in [2], 1.17 µM; in the assay with WI-38 it was more than 20 µM. Moreover, the inhibition at 10 µM with MCF7 [3] was 70.7%; in the assay with HT-29 [4] it was 18.9%.
As for `O=C(NS(=O)(=O)c1ccc2ccccc2c1)n1ccc2cccnc21`, the inhibition stood at 48.6% in assay [7] and 44.1% in assay [10]. Further, the inhibition at 10 µM in the assay on MCF7 [3] was determined as 1.9%; in the assay with HT-29 [4], 16.2%.
Regarding `O=C(NS(=O)(=O)c1ccc2ccccc2c1)n1ccc2c(Cl)ccnc21`, the IC50 in [1] turned out to be 3.29 µM; in [2] it was 1.31 µM. Besides, the inhibition at 10 µM in the assay with MCF7 [3] was 28.6%; with HT-29 [4], 58.2%.
For `O=C(NS(=O)(=O)c1ccccc1)n1ccc2c(Cl)ccnc21` the same measures were 1.08 µM, 26.1 µM, 3.32% and 47.6%.
As for `O=C(NS(=O)(=O)c1ccccc1)n1ccc2cccnc21`, in assay [1], the IC50 stood at 4.5 µM. This compound also yielded an inhibition in assay [10] of 37.5%. Besides, the inhibition at 10 µM in the assay on MCF7 [3] amounted to 18.9%; with HT-29 [4], 23.6%.
On to `CN(C)c1ccnc2c1ccn2C(=O)NS(=O)(=O)c1ccccc1`, for which the inhibition entry in [11] was “Active”. Besides, the IC50 in assay [1] came to 2.77 µM; in [2], 0.55 µM. Further, the inhibition at 10 µM in the assay with MCF7 [3] came out at 26.9%; in the assay with HT-29 [4], 17.6%.
As to `O=C(NS(=O)(=O)c1ccccc1)n1ccc2cc(Br)cnc21`, the IC50 in [1] was 8.3 µM; in [2] it was 2.01 µM. Further, the inhibition at 10 µM in the assay on MCF7 [3] came to 16.8%; in the assay with HT-29 [4] it was 14.6%.
`O=C(NS(=O)(=O)c1ccc(Cl)cc1)n1ccc2cccnc21`: the IC50 was determined as 10.4 µM in [1] and 0.88 µM in assay [2]. Further, the values for the inhibition at 10 µM in the assay with MCF7 [3] and in the assay on HT-29 [4] were 33.5% and 54.4%, respectively.
Turning to `COc1ccc(-c2nn(-c3cccc(NS(=O)(=O)c4ccc(C)cc4)c3)cc2-c2ccncc2)cc1Cl`, the inhibition at 100 µM with MCF7 [5] is 40.3%. Besides, the midpoint of inhibition in assay [12], the IC50, lay at 0.18 µM.
Consider `COc1cccc2c1C(=O)c1c(O)c3c(c(O)c1C2=O)C[C@@](O)(C(=O)CO)C[C@@H]3O[C@H]1C[C@H](N)[C@H](O)[C@H](C)O1` [DOXORUBICIN], for which the 50% inhibitory concentration (IC50) with HT-29 [13] turned out to be 1.4 µM; in the assay with WI-38 it was 1.96 µM. In addition, the inhibition at 10 µM with MCF7 [3] was found to be 96.8%; with HT-29 [4] it was 94.3%.
As for `O=C(NS(=O)(=O)c1cccc([N+](=O)[O-])c1)n1ccc2cc(Br)cnc21`, the IC50 was 1.15 µM in assay [1] and 2.13 µM in assay [2]. Moreover, the inhibition at 10 µM with MCF7 [3] is 43%; in the assay with HT-29 [4], 58.5%.
In the case of `Cc1ccc(S(=O)(=O)NC(=O)n2ccc3c(N(C)C)ccnc32)cc1`, the inhibition worked out at 41.5% in [7] and 45.7% in assay [10]. Further, the inhibition at 10 µM with MCF7 [3] came to 5.6%; in the assay on HT-29 [4], 21.4%.
